From ChEMBL document CHEMBL4020708, “Studies of CDK 8/19 inhibitors: Discovery of novel and selective CDK8/19 dual inhibitors and elimination of their CYP3A4 time-dependent inhibition potential” (Bioorg Med Chem, 2017)
In brackets after ≈: the same amount, converted by molar mass. Activity calls are given as the source filed them. The calls are words filed in the database; no cut-off is given here.

How the values were obtained:
[1] = Cmax in mouse at 1 mg/kg, po administered as cassette dose measured up to 8 hrs by LC/MS/MS analysis; assay type: ADME, organism-based; set-up: dose 1 mg/kg, route oral; settings: in vivo
Procedure, shortened: (§1)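 Cassette dosing to non-fasted mice, 1 mg/kg po (0–8 h). Plasma obtained from blood by centrifugation, deproteinized with acetonitrile, centrifuged, and the supernatant analysed by LC/MS/MS.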

[2] = target: Cyclin-C/Cyclin-dependent kinase 19 (Homo sapiens, UniProt Q9BWU1); assay: Inhibition of kinase tracer 236 binding to GST-tagged CDK19/CycC (unknown origin) after 60 min by TR-FRET assay; assay type: protein-complex assay
Sequence of Cyclin-C/Cyclin-dependent kinase 19 (Q9BWU1 whole entry): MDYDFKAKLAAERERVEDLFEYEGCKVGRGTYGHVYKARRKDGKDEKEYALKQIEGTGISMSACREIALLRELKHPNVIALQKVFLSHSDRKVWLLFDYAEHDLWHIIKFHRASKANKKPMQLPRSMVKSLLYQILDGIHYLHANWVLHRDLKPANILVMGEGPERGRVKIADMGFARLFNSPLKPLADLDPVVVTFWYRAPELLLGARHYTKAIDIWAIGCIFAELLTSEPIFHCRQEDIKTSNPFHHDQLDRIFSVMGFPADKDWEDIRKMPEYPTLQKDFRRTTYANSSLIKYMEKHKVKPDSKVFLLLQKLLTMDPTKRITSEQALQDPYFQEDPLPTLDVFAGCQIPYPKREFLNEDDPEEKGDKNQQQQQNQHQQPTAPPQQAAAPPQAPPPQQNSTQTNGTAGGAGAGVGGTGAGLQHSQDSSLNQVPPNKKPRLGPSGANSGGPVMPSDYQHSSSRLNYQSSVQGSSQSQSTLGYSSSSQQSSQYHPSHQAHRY
Sequence of Cyclin-C/Cyclin-dependent kinase 19 (P24863 whole entry, further chain): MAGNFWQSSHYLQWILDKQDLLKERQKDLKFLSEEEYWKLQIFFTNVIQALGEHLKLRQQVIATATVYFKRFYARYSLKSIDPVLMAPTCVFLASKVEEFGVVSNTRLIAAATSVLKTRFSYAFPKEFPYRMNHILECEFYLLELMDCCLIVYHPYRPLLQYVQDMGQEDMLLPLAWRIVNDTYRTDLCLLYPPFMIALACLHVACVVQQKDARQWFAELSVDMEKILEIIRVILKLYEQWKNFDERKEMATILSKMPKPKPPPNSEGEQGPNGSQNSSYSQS
Procedure, shortened: (§2)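 TR-FRET ligand displacement using 20 nM GST-CDK8/CycC or GST-CDK19/CycC, 20 nM Kinase Tracer 236 and Tb-anti-GST antibody. Buffer 25 mM HEPES, 10 mM MgCl₂, 2 mM DTT, 0.01% Tween-20. Incubated 60 min at rt.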

[3] = Total clearance in mouse at 1 mg/kg, po administered as cassette dose measured up to 8 hrs by LC/MS/MS analysis; assay type: ADME, organism-based; settings: in vivo
Plasma [4] = assay: Drug metabolism in mouse plasma assessed as formation of (E)-N-(4-((2-hydroxyethylamino)methyl)phenyl)-3-(4-(1-methyl-1H-pyrazol-4-yl)pyridin-3-yl)acrylamide at 1 mg/kg, po administered as cassette dose measured up to 8 hrs by LC/MS/MS analysis; assay type: ADME, organism-based; settings: in vivo; procedure, shortened: as §1
[5] = target: T1, Cyclin-dependent kinase 8 (Homo sapiens, UniProt P49336); assay: Inhibition of CDK8 in human SW480 cells assessed as reduction in IFN-gamma induced STAT1 phosphorylation at Ser727 residues preincubated for 2 hrs followed by IFN-gamma addition measured after 1 hr by In-cell western assay; assay type: cell-based
T1 sequence (P49336 whole entry): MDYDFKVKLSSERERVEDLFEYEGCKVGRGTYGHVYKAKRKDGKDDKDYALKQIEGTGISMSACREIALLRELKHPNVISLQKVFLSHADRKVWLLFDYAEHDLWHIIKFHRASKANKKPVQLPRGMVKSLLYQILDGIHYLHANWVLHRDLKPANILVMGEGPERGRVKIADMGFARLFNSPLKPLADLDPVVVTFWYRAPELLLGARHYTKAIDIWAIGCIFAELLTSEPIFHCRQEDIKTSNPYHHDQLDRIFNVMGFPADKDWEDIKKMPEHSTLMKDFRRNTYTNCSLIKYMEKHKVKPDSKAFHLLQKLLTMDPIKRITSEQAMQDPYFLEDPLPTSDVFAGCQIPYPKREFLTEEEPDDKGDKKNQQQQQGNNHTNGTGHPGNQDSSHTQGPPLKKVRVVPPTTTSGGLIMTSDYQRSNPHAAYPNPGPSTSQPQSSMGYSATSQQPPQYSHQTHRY
Procedure, shortened: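 SW480 cells kept in L-15 with 10% FBS at 37 °C and plated at 6000 cells/well overnight. Compound applied 2 h, then 10 ng/mL IFN-γ for 1 h. Cells fixed, permeabilized and blocked, then probed overnight at 4 °C with anti-pSTAT1 Ser727. IRDye 800CW secondary plus DRAQ5 for DNA, Odyssey imaging.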

[6] = AUC (0 to 8 hrs) in mouse at 1 mg/kg, po administered as cassette dose by LC/MS/MS analysis; assay type: ADME, organism-based; set-up: time < 8 hr, dose 1 mg/kg, route oral; settings: in vivo; procedure, shortened: as §1
Plasma [7] = assay: Drug metabolism in mouse plasma assessed as formation of (E)-3-(4-(1H-pyrazol-4-yl)pyridin-3-yl)-N-(4-(morpholinomethyl)phenyl)acrylamide at 1 mg/kg, po administered as cassette dose measured up to 8 hrs by LC/MS/MS analysis; assay type: ADME, organism-based; settings: in vivo; procedure, shortened: as §1
Plasma [8] = assay: Drug metabolism in mouse plasma assessed as formation of (E)-3-(4-(1-methyl-1H-pyrazol-4-yl)pyridin-3-yl)-N-(4-((3-oxomorpholino)methyl)phenyl)acrylamide at 1 mg/kg, po administered as cassette dose measured up to 8 hrs by LC/MS/MS analysis; assay type: ADME, organism-based; settings: in vivo; procedure, shortened: as §1
[9] = MRT in mouse at 1 mg/kg, po administered as cassette dose measured up to 8 hrs by LC/MS/MS analysis; assay type: ADME, organism-based; settings: in vivo; procedure, shortened: as §1
CDK8/Cyclin C = CDK8/Cyclin C (Homo sapiens, UniProt P49336); assay: Inhibition of kinase tracer 236 binding to full length N terminal GST-tagged human CDK8 (1 to 464 end residues) /CycC ( 1 to 283 end residues) expressed in baculovirus expression system after 60 min by TR-FRET assay; procedure, shortened: as §2
Sequence of CDK8/Cyclin C (P49336 whole entry): as above
Sequence of CDK8/Cyclin C (P24863 whole entry, further chain): as the sequence (P24863 whole entry, further chain) above

CYP3A4 = CYP3A4 (Homo sapiens, UniProt P08684); assay: Time-dependent inhibition of CYP3A4 in human liver microsomes assessed as reduction in testosterone to 6beta-hydroxytestosterone conversion by measuring remaining activity at 30 uM preincubated for 60 mins followed by testosterone addition measured after 20 mins in presence of NADPH by UPLC analysis relative to control; assay type: ADME; settings: probe testosterone (6beta-hydroxylation), read-out: Activity
Sequence of CYP3A4 (P08684 whole entry): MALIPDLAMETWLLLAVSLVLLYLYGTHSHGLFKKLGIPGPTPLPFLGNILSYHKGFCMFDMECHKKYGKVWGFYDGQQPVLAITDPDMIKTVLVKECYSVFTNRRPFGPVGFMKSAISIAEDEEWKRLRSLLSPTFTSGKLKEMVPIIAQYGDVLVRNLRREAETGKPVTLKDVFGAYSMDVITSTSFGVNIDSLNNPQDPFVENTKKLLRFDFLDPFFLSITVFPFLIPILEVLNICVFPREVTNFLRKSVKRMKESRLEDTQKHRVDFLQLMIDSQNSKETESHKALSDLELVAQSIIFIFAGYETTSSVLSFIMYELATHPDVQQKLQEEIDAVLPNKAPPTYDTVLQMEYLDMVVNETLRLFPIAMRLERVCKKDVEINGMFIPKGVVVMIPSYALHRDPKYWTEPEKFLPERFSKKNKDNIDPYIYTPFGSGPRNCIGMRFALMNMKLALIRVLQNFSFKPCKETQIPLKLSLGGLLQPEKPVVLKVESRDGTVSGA
Procedure, shortened: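 Compound at 30 μM preincubated with human liver microsomes in phosphate buffer pH 7.4 at 37 °C for 0 or 60 min with an NADPH-generating system. Testosterone then added for 20 min, and 6β-hydroxytestosterone measured by UPLC. Activity expressed as % of DMSO control; % remaining taken after 60 min preincubation.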

Liver [10] = assay: Intrinsic clearance in human liver microsomes at 1 umol/L after 15 to 30 mins in presence of NADPH by LC/MS/MS analysis; assay type: ADME, microsome; settings: 1 µM
Procedure, shortened: (§3)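 Human or mouse liver microsomes at 0.2 mg/mL protein in 50 mmol/L phosphate buffer pH 7.4 with 1 μmol/L compound. Reaction started with an NADPH-generating system and stopped at 15 and 30 min with acetonitrile. LC/MS/MS readout. Intrinsic clearance taken as initial metabolic velocity (slope of concentration-time) divided by compound concentration.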

[11] = Oral bioavailability in mouse at 1 mg/kg administered as cassette dose measured up to 8 hrs by LC/MS/MS analysis; assay type: ADME, organism-based; settings: in vivo
Procedure, shortened: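 Bioavailability from mouse cassette dosing, 0.1 mg/kg iv and 1 mg/kg po, non-fasted animals. Plasma was deproteinized with acetonitrile and compound quantified by LC/MS/MS.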

[12] = Solubility of the compound at pH 6.8; assay type: physicochemical; settings: buffer
Procedure, shortened: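 Compound added from DMSO solution to JP 2nd disintegration fluid (pH 6.8) and incubated. Precipitate removed by filtration, and filtrate concentration measured by plate reader or HPLC.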

Liver [13] = assay: Intrinsic clearance in mouse liver microsomes at 1 umol/L after 15 to 30 mins in presence of NADPH by LC/MS/MS analysis; assay type: ADME, microsome; settings: 1 µM; procedure, shortened: as §3
Plasma [14] = assay: Drug metabolism in mouse plasma assessed as formation of (E)-4-(1-methyl-1H-pyrazol-4-yl)-3-(3-(4-(morpholinomethyl)phenylamino)-3-oxoprop-1-enyl)pyridine 1-oxide at 1 mg/kg, po administered as cassette dose measured up to 8 hrs by LC/MS/MS analysis; assay type: ADME, organism-based; settings: in vivo; procedure, shortened: as §1
Mus musculus [15] = assay: In vivo inhibition of STAT1 phosphorylation at Ser727 residues in C.B17/Icr-scid/scid Jcl mouse xenografted with human RPMI8226 cells at 15 to 30 mg/kg, po bid treated for 2 weeks measured over 2 to 8 hrs post dose by Western blot analysis; assay type: functional, organism-based
Procedure, shortened: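 Xenografted mice dosed po b.i.d. at 15 or 30 mg/kg for 2 weeks, sampled 2 h and 8 h post-dose on the final day. Samples lysed in Tris-SDS-glycerol buffer and boiled 95 °C for 5 min. 5 ug protein run on SDS-PAGE and blotted for STAT1 and phospho-STAT1 Ser727. HRP secondary with ECL detection.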

[16] = target: T1, Cyclin-dependent kinase 8; assay: Inhibition of CDK8 in human SW480 cells assessed as reduction in STAT1 phosphorylation at Ser727 residues up to 30 nM after 1 day by Western blot method; assay type: cell-based
Procedure, shortened: (§4)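 Cell pellets were lysed in 62.5 mM Tris-Cl (pH 7.5), 1% SDS and 5% glycerol, then boiled at 95 °C for 5 min. 5 ug total protein was run on SDS-polyacrylamide gels, transferred and probed for total STAT1 and phospho-STAT1 Ser727. Detection used HRP-conjugated secondary antibodies and ECL plus chemiluminescence.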

RPMI-8226 [17] = assay: Antitumor activity against human RPMI8226 cells xenografted in C.B17/Icr-scid/scid Jcl mouse assessed as tumor growth at 30 mg/kg, po bid after 2 weeks relative to control; assay type: functional
Procedure, shortened: (§5)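 Female C.B17/Icr-scid/scid Jcl mice, five weeks old, implanted sc in one flank with 1×10^7 RPMI-8226 cells in HBSS:Matrigel 1:1. When tumors reached about 80–140 mm³, dosed po b.i.d. at 15 or 30 mg/kg for 14 days. Caliper volume (0.5×length×width²) and body weight measured twice weekly. Tumor growth expressed as T/C vs vehicle. Mean ± se.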

[18] = target: T1, Cyclin-dependent kinase 8; assay: Inhibition of CDK8 in human RPMI8226 cells assessed as reduction in STAT1 phosphorylation at Ser727 residues up to 30 nM after 1 day by Western blot method; assay type: cell-based; procedure, shortened: as §4
RPMI-8226 [19] = assay: Antitumor activity against human RPMI8226 cells xenografted in C.B17/Icr-scid/scid Jcl mouse assessed as tumor growth at 15 mg/kg, po bid after 2 weeks relative to control; assay type: functional; procedure, shortened: as §5
[20] = target: T1, Cyclin-dependent kinase 8; assay: Inhibition of CDK8 in human EOL1 cells assessed as reduction in STAT1 phosphorylation at Ser727 residues up to 30 nM after 1 day by Western blot method; assay type: cell-based; procedure, shortened: as §4
RPMI-8226 [21] = assay: Antiproliferative activity against human RPMI8226 cells after 168 hrs by Celltiter-Glo luminescent assay; assay type: functional; settings: RPMI-8226, 168 h
Procedure, shortened: (§6)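 Cells seeded at 5×10^2 per well. Compound added 24 h later at an appropriate concentration and incubated 168 h. Viability read by CellTiter-Glo luminescence after 20 min. Nuclear count by CyQuant Direct fluorescence after 1 h.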

Mus musculus [22] = assay: Toxicity in C.B17/Icr-scid/scid Jcl mouse xenografted with human RPMI8226 cells assessed as change in body weight at 30 mg/kg, po bid after 2 weeks relative to control; assay type: organism-based; settings: in vivo, 336 h; procedure, shortened: as §5
EOL1 = assay: Antiproliferative activity against human EOL-1 cells after 168 hrs by Celltiter-Glo luminescent assay; assay type: functional; settings: EOL1, 168 h; procedure, shortened: as §6
Mus musculus [23] = assay: Toxicity in C.B17/Icr-scid/scid Jcl mouse xenografted with human RPMI8226 cells assessed as change in body weight at 15 mg/kg, po bid after 2 weeks; assay type: organism-based; settings: in vivo, 336 h; procedure, shortened: as §5

Structure (SMILES): Cn1cc(-c2ccncc2/C=C/C(=O)Nc2ccc(CN3CCOCC3)cc2)cn1
- Cmax [1]: 47.5 ng/mL
- IC50 [2]: 15 nM
- CL/F [3]: 49.5 mL/min/kg
- Drug metabolism (Plasma [4]): Metabolite_Detected
- EC50 [5]: 13 nM
- AUC(0-t) at 8 h [6]: 76.9 ng·h/mL
- Drug metabolism (Plasma [7]): Metabolite_Detected
- Drug metabolism (Plasma [8]): Metabolite_Detected
- MRT [9]: 1.5 h
- IC50 (CDK8/Cyclin C): 6.5 nM
- activity at 20 min, 30 µM (CYP3A4): 81%
- microsomal intrinsic clearance (Liver [10]): 22 µL/min/mg
- bioavailability [11]: 21.9%
- solubility [12]: 68 µg/mL (≈ 169 µM)
- intrinsic clearance (Liver [13]): 77 µL/min/mg
- Drug metabolism (Plasma [14]): Metabolite_Detected

Structure (SMILES): O=C(/C=C/c1cnccc1-c1cnn(C2CC2)c1)Nc1ccc(CN2CC(F)(F)C2)cc1
- Cmax [1]: 321 ng/mL
- inhibition (Mus musculus [15]): Active
- inhibition [16]: Active
- T/C (RPMI-8226 [17]): -2%
- inhibition [18]: Active
- T/C (RPMI-8226 [19]): 29%
- inhibition [20]: Active
- EC50 [5]: 8.4 nM
- AUC(0-t) at 8 h [6]: 370 ng·h/mL
- MRT [9]: 1.6 h
- GI50 (RPMI-8226 [21]): 21 nM
- Activity (Mus musculus [22]): 12%
- IC50 (CDK8/Cyclin C): 2.5 nM
- GI50 (EOL1): 6.5 nM
- activity at 20 min, 30 µM (CYP3A4): 99%
- microsomal intrinsic clearance (Liver [10]): 15 µL/min/mg
- bioavailability [11]: 22.5%
- solubility [12]: 30 µg/mL (≈ 68.9 µM)
- Activity (Mus musculus [23]): Non-Toxic
- intrinsic clearance (Liver [13]): 97 µL/min/mg
